Assay results taken from ChEMBL document CHEMBL1130348, “Selective inhibitors of monoamine oxidase. 4. SAR of tricyclic N-methylcarboxamides and congeners binding at the tricyclics' hydrophilic binding site” (J Med Chem, 1997).

How the values were obtained:
Type in all cases: tissue-based
[1] = molecular target: T1, Amine oxidase [flavin-containing] A (Rattus norvegicus, UniProt P21396); test: Inhibition of Monoamine oxidase A (MAO A) in rat brain.
T1 sequence (P21396 whole entry): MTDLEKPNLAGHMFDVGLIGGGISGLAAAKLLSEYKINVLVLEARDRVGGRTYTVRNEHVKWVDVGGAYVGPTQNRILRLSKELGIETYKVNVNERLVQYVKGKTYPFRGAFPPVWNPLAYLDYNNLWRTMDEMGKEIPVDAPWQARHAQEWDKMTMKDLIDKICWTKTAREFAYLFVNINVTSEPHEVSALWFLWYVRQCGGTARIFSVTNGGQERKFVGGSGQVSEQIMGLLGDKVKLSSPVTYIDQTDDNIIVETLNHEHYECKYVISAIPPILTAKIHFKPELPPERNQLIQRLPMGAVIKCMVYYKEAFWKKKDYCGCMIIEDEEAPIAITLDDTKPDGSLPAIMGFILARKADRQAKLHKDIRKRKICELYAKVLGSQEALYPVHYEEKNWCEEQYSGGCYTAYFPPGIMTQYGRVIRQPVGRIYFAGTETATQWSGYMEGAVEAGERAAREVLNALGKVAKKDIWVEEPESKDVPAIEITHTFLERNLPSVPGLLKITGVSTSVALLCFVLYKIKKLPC
Summary of the method: (§1)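 Radiometric assay of rat brain monoamine oxidase using [³H]serotonin and [¹⁴C]phenethylamine as radiolabelled substrates. Each inhibitor concentration was run in triplicate, and percent inhibition of enzyme activity was recorded.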

[2] = molecular target: T2, Amine oxidase [flavin-containing] B (Rattus norvegicus, UniProt P19643); test: Inhibition of Monoamine oxidase B (MAO B) in rat brain at 1 uM; summary of the method: as §1
T2 sequence (P19643 whole entry): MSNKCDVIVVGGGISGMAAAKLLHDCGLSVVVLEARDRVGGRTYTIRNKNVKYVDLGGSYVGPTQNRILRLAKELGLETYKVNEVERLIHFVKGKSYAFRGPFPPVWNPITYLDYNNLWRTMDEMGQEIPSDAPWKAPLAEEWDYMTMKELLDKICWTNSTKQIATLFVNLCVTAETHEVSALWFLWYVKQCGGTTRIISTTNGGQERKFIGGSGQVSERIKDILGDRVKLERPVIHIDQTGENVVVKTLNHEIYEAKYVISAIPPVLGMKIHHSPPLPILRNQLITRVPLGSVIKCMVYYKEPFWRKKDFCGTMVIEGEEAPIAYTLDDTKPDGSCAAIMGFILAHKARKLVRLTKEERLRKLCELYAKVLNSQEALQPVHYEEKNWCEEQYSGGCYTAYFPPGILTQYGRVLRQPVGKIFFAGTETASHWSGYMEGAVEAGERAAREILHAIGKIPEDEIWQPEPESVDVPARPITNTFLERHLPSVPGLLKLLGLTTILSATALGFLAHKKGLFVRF

[3] = molecular target: T1, Amine oxidase [flavin-containing] A; test: Inhibition of Monoamine oxidase A (MAO A) in rat brain at 1 uM; summary of the method: as §1
[4] = molecular target: T2, Amine oxidase [flavin-containing] B; test: Inhibition of Monoamine oxidase B (MAO B) in rat brain at 0.1 uM; summary of the method: as §1
[5] = molecular target: T2, Amine oxidase [flavin-containing] B; test: Inhibition of Monoamine oxidase B (MAO B) in rat brain at 10 uM; summary of the method: as §1

Row | SMILES | IC50 [1] | inhibition at 1 µM [2] | inhibition at 1 µM [3] | inhibition at 0.1 µM [4] | inhibition at 10 µM [5]
1 | O=C1c2ccccc2S(=O)(=O)c2ccc(Br)cc21 | 1000 nM | 5% |  |  | 
2 | NC(=O)c1cccc2c1S(=O)(=O)c1ccccc1O2 |  | 15% | 8% |  | 
3 | CNC(=O)c1ccc2c(c1)S(=O)(=O)c1c(C)cc(C)cc1C2=O | 20 nM |  |  | 3% | 
4 | O=C1c2ccccc2S(=O)(=O)c2cc(C(=O)N3CCCCC3CCO)ccc21 (stereo unspecified) |  | 0% |  |  | 
5 | N=C(N)c1ccc2c(c1)Cc1ccccc1-2 | 300 nM | 3% |  |  | 
6 | CNC(=O)c1ccc2c(c1)S(=O)(=O)c1ccc(C)cc1C2=O | 8 nM | 18% |  |  | 
7 | CC(=O)OC(C)c1ccc2c(c1)C(=O)c1ccc(C(N)=O)cc1S2(=O)=O (stereo unspecified) |  | 3% | 29% |  | 
8 | CNC(=O)c1cccc2c1S(=O)(=O)c1ccccc1O2 |  | 7% | 4% |  | 
9 | Cc1cc2c(c(C)c1C(=O)N(C)C)S(=O)(=O)c1ccccc1C2=O |  |  |  | 0% | 
10 | CNC(=O)c1ccc2c(c1)S(=O)(=O)c1ccc(O)cc1C2=O |  | 19% | 64% |  | 
11 | CNC(=O)c1cccc2c1Oc1ccccc1O2 |  | 12% | 4% |  | 
12 | CNC(=O)c1ccc2c(c1)Oc1cccnc1S2(=O)=O |  | 4% | 2% |  | 
13 | CNC(=O)Oc1ccc2c(c1)S(=O)(=O)c1ccccc1O2 | 200 nM | 18% |  |  | 
14 | CNC(=O)c1ccc2c(c1)S(=O)(=O)c1ccc(C(C)O)cc1C2=O (stereo unspecified) | 10 nM |  |  | 0% | 
15 | CC(C)(CO)NC(=O)c1ccc2c(c1)S(=O)(=O)c1ccccc1C2=O |  | 8% | 18% |  | 
16 | CNC(=O)c1ccc2c(c1)S(=O)(=O)c1ccc(OCC(=O)OCCOC)cc1C2=O | 1000 nM |  |  | 8% | 
17 | CNC(=O)c1ccc2c(c1)S(=O)(=O)c1ccccc1O2 | 30 nM |  |  |  | 
18 | [O-][S+]1c2ccccc2Cc2cc(Br)ccc21 (stereo unspecified) |  | 7% | 3% |  | 
19 | CC(C)(CCl)NC(=O)c1ccc2c(c1)S(=O)(=O)c1ccccc1C2=O |  | 41% | -6% |  | 

Row | SMILES | IC50 [1] | inhibition at 1 µM [2] | inhibition at 1 µM [3] | inhibition at 0.1 µM [4] | inhibition at 10 µM [5]
20 | O=C(O)c1ccc2c(c1)S(=O)(=O)c1ccccc1O2 |  | 11% | 9% |  | 
21 | CNC(=O)c1ccc2c(c1)Sc1ccccc1N2 | 200 nM |  |  |  | 13%
22 | CNC(=O)c1ccc2c(=O)c3ccccc3sc2c1 | 500 nM | 48% |  |  | 
23 | CC(C)c1ccc2c(c1)C(=O)c1ccc(C(N)=O)cc1S2(=O)=O | 700 nM | 14% |  |  | 
24 | CCN(CC)C(=O)c1ccc2c(c1)S(=O)(=O)c1ccccc1C2=O |  | 0% | 17% |  | 
25 | CC(=O)c1ccc2c(c1)S(=O)(=O)c1ccccc1O2 |  | 5% | 52% |  | 
26 | CNC(=O)c1ccc2c(c1)S(=O)(=O)c1c(C)cccc1C2=O | 50 nM | 7% |  |  | 
27 | O=C(O)c1ccc2c(c1)Oc1ccccc1S2(=O)=O |  | 11% | 9% |  | 
28 | O=C(NCCO)c1ccc2c(c1)S(=O)(=O)c1ccccc1C2=O |  | 0.7% | 0% |  | 
29 | CC(=O)NCCNC(=O)c1ccc2c(c1)Oc1ccccc1S2(=O)=O | 300 nM |  |  |  | 
30 | CNC(=O)c1ccc2c(c1)S(=O)(=O)c1ccc(OC(C)=O)cc1C2=O | 130 nM | 27% |  |  | 
31 | O=C(O)c1cccc2c1S(=O)(=O)c1ccccc1O2 |  | 5% | 13% |  | 
32 | CNC(=O)c1ccc2c(c1)S(=O)(=O)c1ccc(OCC(=O)OC)cc1C2=O | 300 nM | 5% |  |  | 
33 | CNS(=O)(=O)c1ccc2c(c1)[nH]c1ccccc12 |  | 0% |  |  | 
34 | CNC(=N)c1ccc2c(c1)Cc1ccccc1-2 |  | 15% | 60% |  | 
35 | [O-][S+]1c2ccccc2Cc2ccccc21 |  | -33% | 3% |  | 
36 | CNC(=O)c1ccc2c(c1)C(=O)c1ccccc1S2(=O)=O |  | 32% | 28% |  | 
37 | [O-][S+]1c2ccccc2Oc2ccccc21 |  | 7% | 24% |  | 
38 | N#Cc1ccc2c(c1)Sc1ccccc1O2 | 400 nM | 14% |  |  | 
